These results are taken from the array DNA melting data of Ke et al. (doi:10.1101/2024.01.08.574731).

A short description of series [1]: folding enthalpy; higher = less favourable; fluorescence melt of hairpins on a sequencing array, two-state fit. The following applies: sodium 0.088 M. The essentials: (§1)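 Bootstrapped two-state fits yielded melting temperature and folding enthalpy for library hairpins. Cy3 fluorescence, with annealed Cy3 and quencher oligos, was imaged on a sequenced MiSeq flow cell in 50 mM Na-HEPES pH 8.0, 25 mM NaCl in 2.5 °C steps up to 60 °C, and normalised to pre-quench Cy3 and to control constructs. Four replicates were combined by inverse variance, and fitted temperatures were raised by 9.35 °C to match UV melts.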

Series [2] can be described thus: melting temperature; fluorescence melt of hairpins on a sequencing array, two-state fit, raised by 9.35 °C to match UV melts. The following applies: sodium 0.088 M. The essentials: as §1

Consider GTGTCCGCGAAAGCGCAC (((..(((....)))))), for which, in series [1], the folding enthalpy was -14.1 kcal/mol. Further, the Tm in series [2] is 40.5 °C.

Take GTGTCCGGAAACGGATGC (..((((....))))..): in series [1], the folding enthalpy was -25.7 kcal/mol. Further, the Tm in series [2] worked out at 48 °C.

Regarding GTGTCGCGAAAGCGCAC (((.(((....)))))), the folding enthalpy in series [1] is -18.8 kcal/mol. The Tm in series [2] was 56.6 °C.

Consider GTGTCGTCGAAAGACCAC (((..(((....)))))), for which, in series [1], the folding enthalpy is -19.2 kcal/mol. Moreover, the Tm in series [2] is 38.4 °C.

Consider GTGTCTCGAAAGAGCCAC (((.(((....))).))), for which the folding enthalpy in series [1] was -28.9 kcal/mol. For the same sequence, the Tm in series [2] came to 49.7 °C.

In the case of GTGTCTCGAAAGAGGCAC (((.(((....))).))), the folding enthalpy in series [1] is -38.5 kcal/mol. For the same sequence, in series [2], the Tm turned out to be 61.3 °C.

For the sequence GTGTCTGAAAAGACAC ((((((....)))))), the folding enthalpy in series [1] was -33.7 kcal/mol. In series [2], the Tm was 61 °C.

On to GTGTCTGGAAACAAACAC ((((.((....)).)))), for which the folding enthalpy in series [1] is -21.6 kcal/mol. Also, in series [2], the Tm came out at 33.2 °C.

Take GTGTCTGGAAACGGATAC ((.((.(....).)).)): the folding enthalpy in series [1] is -17.2 kcal/mol. Moreover, the Tm in series [2] stood at 36.6 °C.

GTGTCTTCGAAAGAACAC (((..(((....)))))): the folding enthalpy in series [1] was -17.2 kcal/mol. The Tm in series [2] came to 32.9 °C.

For the sequence GTGTGACGAAAGTCCCAC (((.(((....))).))), the folding enthalpy in series [1] is -25 kcal/mol. Further, the Tm in series [2] worked out at 50.5 °C.

As for GTGTGCGAAAGCAACAC ((((((....))).))), the folding enthalpy in series [1] was -30.1 kcal/mol. Further, the Tm in series [2] was 61.3 °C.

For the sequence GTGTGCGAAAGCAATCAC ((((((....)))..))), the folding enthalpy in series [1] was -16.1 kcal/mol. For the same sequence, the Tm in series [2] stood at 39.9 °C.

As for GTGTGCGAAAGCAGGCAC ((((((....)))..))), in series [1], the folding enthalpy is -15.8 kcal/mol. Besides, in series [2], the Tm turned out to be 44.8 °C.

For GTGTGCGAAAGCAGTCAC ((((((....)))..))), the folding enthalpy in series [1] is -16.5 kcal/mol. For the same sequence, in series [2], the Tm worked out at 38.5 °C.

Take GTGTGCGAAAGCATACAC ((((((....)))..))): the folding enthalpy in series [1] is -18.2 kcal/mol. Also, the Tm in series [2] is 53.1 °C.

As to GTGTGCGGAAACGCACGC (.(((((....))))).), the folding enthalpy in series [1] is -16.4 kcal/mol. Also, the Tm in series [2] was found to be 66 °C.

For GTGTGTCGAAAGACGCAC (((.(((....))).))), the folding enthalpy in series [1] is -37.7 kcal/mol. In series [2], the Tm worked out at 61.4 °C.

For the sequence GTGTGTGAAAACACAC ((((((....)))))), the folding enthalpy in series [1] was -36.7 kcal/mol. Further, the Tm in series [2] worked out at 64.3 °C.

Take GTGTGTGGAAACACACAC (((((((....))))))): the folding enthalpy in series [1] is -32.2 kcal/mol. Further, the Tm in series [2] came out at 68.8 °C.

Take GTGTGTGGAAACACGTAC ((..(((....)))..)): the folding enthalpy in series [1] was -11.8 kcal/mol. The Tm in series [2] amounted to 38.7 °C.

In the case of GTGTGTGGAAACATACAC ((((.((....)).)))), the folding enthalpy in series [1] was -39.6 kcal/mol. Besides, the Tm in series [2] was 48.6 °C.

For the sequence GTGTGTGGAAACATACGC (.((.((....)).)).), the folding enthalpy in series [1] was -29.4 kcal/mol. In addition, in series [2], the Tm is 47 °C.

As to GTGTTAGGAAACTAACGC (.(((((....))))).), the folding enthalpy in series [1] was -21.8 kcal/mol. The Tm in series [2] stood at 47.4 °C.

Turning to GTGTTAGGAAACTAATAC ((.((((....)))).)), in series [1], the folding enthalpy is -23.9 kcal/mol. In addition, the Tm in series [2] amounted to 37.2 °C.

Regarding GTGTTATCGAAAGATCAC (((..(((....)))))), the folding enthalpy in series [1] was -27.6 kcal/mol. For the same sequence, the Tm in series [2] was found to be 33.8 °C.

In the case of GTGTTCACGAAAGTGCAC (((..(((....)))))), the folding enthalpy in series [1] is -20.7 kcal/mol. The Tm in series [2] was determined as 42.3 °C.

Consider GTGTTCCCGAAAGGGCAC (((..(((....)))))), for which, in series [1], the folding enthalpy is -22.4 kcal/mol. In addition, the Tm in series [2] came to 46.1 °C.

As for GTGTTCCGAAAGGACCAC (((.(((....))).))), the folding enthalpy in series [1] was -38.4 kcal/mol. Further, in series [2], the Tm was determined as 49.7 °C.

On to GTGTTCGAAAGAACCAC ((((((....))).))), for which the folding enthalpy in series [1] is -13.3 kcal/mol. The Tm in series [2] was 43.5 °C.
